Reference: ChEMBL document CHEMBL3808300, “Atropisomer Control in Macrocyclic Factor VIIa Inhibitors” (J Med Chem, 2016)

How the values were obtained:
Trypsin = Trypsin (Homo sapiens, UniProt P07477+P07478+P35030); experiment: Inhibition of purified human trypsin after 30 to 60 mins; format: protein assay
In short: (§1)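 Purified human enzyme, run at 25 °C. The reported Ki is the average of two experiments. The full protocol follows a previously published method.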

Coagulation factor X = Coagulation factor X (Homo sapiens, UniProt P00742); experiment: Inhibition of purified human factor 10a using S2765 as substrate after 30 to 60 mins; in short: as §1
Sequence of Coagulation factor X (P00742 41-179 limits assumed): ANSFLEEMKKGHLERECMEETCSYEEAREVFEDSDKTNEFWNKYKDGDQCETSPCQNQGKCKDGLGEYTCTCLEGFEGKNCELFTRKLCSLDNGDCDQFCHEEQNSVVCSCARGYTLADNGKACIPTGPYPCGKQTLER
Sequence of Coagulation factor X (P00742 235-488 limits assumed): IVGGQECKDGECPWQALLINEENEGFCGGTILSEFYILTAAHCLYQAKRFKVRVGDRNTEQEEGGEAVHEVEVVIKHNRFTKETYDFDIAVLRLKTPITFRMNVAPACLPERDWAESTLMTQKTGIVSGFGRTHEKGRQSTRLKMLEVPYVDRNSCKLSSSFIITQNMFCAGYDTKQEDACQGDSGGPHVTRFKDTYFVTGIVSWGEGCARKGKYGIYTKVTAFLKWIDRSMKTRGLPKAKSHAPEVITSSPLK

Coagulation factor XI = Coagulation factor XI (Homo sapiens, UniProt P03951); experiment: Inhibition of purified human factor 11a after 30 to 60 mins; in short: as §1
Sequence of Coagulation factor XI (P03951 19-387 limits assumed): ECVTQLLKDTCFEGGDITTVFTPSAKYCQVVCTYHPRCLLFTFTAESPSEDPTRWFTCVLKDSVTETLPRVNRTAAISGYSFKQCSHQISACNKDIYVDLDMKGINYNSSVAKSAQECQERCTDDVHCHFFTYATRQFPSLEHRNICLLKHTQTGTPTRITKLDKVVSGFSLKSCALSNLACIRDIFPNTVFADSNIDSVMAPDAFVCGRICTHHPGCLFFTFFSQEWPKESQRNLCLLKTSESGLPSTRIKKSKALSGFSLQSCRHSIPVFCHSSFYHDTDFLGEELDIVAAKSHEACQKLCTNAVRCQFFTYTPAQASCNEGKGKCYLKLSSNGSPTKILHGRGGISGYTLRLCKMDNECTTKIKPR
Sequence of Coagulation factor XI (P03951 388-625 limits assumed): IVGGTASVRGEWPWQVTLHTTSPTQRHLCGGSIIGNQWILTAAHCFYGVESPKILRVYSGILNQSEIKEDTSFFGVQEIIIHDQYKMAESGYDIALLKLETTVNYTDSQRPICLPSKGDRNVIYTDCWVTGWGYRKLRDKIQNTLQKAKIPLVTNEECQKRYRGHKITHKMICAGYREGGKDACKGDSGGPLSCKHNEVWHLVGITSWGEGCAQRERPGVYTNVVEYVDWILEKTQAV

Prothrombin = Prothrombin (Homo sapiens, UniProt P00734); experiment: Inhibition of purified human thrombin after 30 to 60 mins; in short: as §1
[1] = molecular target: Coagulation factor VII/tissue factor (Homo sapiens, UniProt P08709); experiment: Inhibition of recombinant human Tissue factor/factor 7a using S2288 as substrate after 30 to 60 mins; format: protein-complex assay
Sequence of Coagulation factor VII/tissue factor (P08709 61-212 limits assumed): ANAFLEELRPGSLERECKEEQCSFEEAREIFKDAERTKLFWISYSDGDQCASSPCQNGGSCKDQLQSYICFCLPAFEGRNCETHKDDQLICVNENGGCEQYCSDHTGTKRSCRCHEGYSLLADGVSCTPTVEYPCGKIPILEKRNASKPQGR
Sequence of Coagulation factor VII/tissue factor (P08709 213-466 limits assumed): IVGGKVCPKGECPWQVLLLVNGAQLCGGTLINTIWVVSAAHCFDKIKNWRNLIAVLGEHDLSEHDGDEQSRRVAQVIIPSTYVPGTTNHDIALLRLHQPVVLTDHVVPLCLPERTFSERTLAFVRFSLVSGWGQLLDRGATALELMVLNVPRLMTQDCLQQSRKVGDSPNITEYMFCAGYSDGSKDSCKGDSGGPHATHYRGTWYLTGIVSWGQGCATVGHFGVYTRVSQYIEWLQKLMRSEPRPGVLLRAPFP
Sequence of Coagulation factor VII/tissue factor (P13726 33-295 partner limits assumed): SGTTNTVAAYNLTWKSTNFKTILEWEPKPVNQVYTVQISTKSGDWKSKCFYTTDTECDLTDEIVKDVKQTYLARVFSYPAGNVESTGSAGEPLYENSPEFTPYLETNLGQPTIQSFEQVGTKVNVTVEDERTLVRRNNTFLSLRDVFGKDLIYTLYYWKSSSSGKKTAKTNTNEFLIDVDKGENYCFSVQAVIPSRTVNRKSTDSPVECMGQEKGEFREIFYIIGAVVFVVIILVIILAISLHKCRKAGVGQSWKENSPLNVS
In short: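 Enzyme is recombinant human TF/FVIIa complex, assayed at 25 °C. Ki is the mean of two experiments, and the method is the published protocol.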

Kallikrein-1 = Kallikrein-1 (Homo sapiens, UniProt P06870); experiment: Inhibition of purified human tissue kallikrein 1 using H-D-Val-Leu-Arg-AFC as substrate
Sequence of Kallikrein-1 (P06870 whole entry): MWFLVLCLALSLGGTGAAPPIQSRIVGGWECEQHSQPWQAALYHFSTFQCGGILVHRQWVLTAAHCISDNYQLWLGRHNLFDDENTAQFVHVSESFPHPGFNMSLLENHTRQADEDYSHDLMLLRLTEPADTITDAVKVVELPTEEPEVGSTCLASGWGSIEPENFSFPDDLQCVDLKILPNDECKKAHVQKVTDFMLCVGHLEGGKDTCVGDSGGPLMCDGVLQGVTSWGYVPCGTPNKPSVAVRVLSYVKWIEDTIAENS
In short: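 Uses purified human tissue kallikrein 1 at 37 °C. Ki is averaged from two independent experiments. The procedure follows an earlier published protocol.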

Row | SMILES | Ki (Trypsin) [µM] | Ki (Coagulation factor X) [µM] | Ki (Coagulation factor XI) [µM] | Ki (Prothrombin) [µM] | Ki [1] [µM] | Ki (Kallikrein-1) [µM]
1 | Cc1cc2ccc1[C@@H](C)COC(=O)Nc1cccc(c1)CNC(=O)[C@@H]2Nc1ccc2c(N)nccc2c1 | > 10 | > 13.3 | > 14.2 | > 11.5 | 0.0014 | 0.025
2 | C[C@@H]1COC(=O)Nc2cccc(c2)CNC(=O)C(Nc2ccc3c(N)nccc3c2)c2ccc1cc2 (stereo partly drawn) | > 6.2 | 6.8 | > 11 | 7.4 | 1.45 | 0.004
3 | Cc1cc2ccc1[C@@H](C)COC(=O)Nc1cccc(c1)CNC(=O)[C@H]2Nc1ccc2c(N)nccc2c1 | > 10 | > 13.3 | > 14.2 | > 11.5 | 4.51 | 0.031

These reach a lower Ki (Coagulation factor X). Values come first.

Row | Ki (Trypsin) [µM] | Ki (Coagulation factor X) [µM] | Ki (Coagulation factor XI) [µM] | Ki (Prothrombin) [µM] | Ki [1] [µM] | Ki (Kallikrein-1) [µM] | SMILES
4 | > 6.2 | 4.5 | 9.1 | 4.7 | 0.14 | 0.025 | C[C@H]1COC(=O)Nc2cccc(c2)CNC(=O)C(Nc2ccc3c(N)nccc3c2)c2ccc1cc2 (stereo partly drawn)
5 | – | 2.6 | 10.8 | > 13 | – | – | CC1COC(=O)Nc2cccc(c2)CNC(=O)C(Nc2ccc3c(N)nccc3c2)c2ccc1cc2 (stereo not drawn)
6 | 3.5 | 0.61 | 5.7 | > 13 | 0.51 | 0.035 | Nc1nccc2cc(NC3C(=O)NCc4cccc(c4)NC(=O)OCCc4ccc3cc4)ccc12 (stereo not drawn)
